According to ChEMBL document CHEMBL4808178 (J Med Chem, 2021):
Activity calls are given as the source filed them. The calls are words filed in the database; no cut-off is given here.

Tests used:
[1] = target: Dual specificity protein kinase CLK2 (Homo sapiens, UniProt P49760); assay: Inhibition of human CLK2 incubated for 2 hrs
[2] = target: T1, Tyrosine-protein kinase ZAP-70 (Homo sapiens) (UniProt P43403); assay: Inhibition of ZAP70 (unknown origin) assessed as residual activity at 1 uM relative to control
T1 sequence (whole entry): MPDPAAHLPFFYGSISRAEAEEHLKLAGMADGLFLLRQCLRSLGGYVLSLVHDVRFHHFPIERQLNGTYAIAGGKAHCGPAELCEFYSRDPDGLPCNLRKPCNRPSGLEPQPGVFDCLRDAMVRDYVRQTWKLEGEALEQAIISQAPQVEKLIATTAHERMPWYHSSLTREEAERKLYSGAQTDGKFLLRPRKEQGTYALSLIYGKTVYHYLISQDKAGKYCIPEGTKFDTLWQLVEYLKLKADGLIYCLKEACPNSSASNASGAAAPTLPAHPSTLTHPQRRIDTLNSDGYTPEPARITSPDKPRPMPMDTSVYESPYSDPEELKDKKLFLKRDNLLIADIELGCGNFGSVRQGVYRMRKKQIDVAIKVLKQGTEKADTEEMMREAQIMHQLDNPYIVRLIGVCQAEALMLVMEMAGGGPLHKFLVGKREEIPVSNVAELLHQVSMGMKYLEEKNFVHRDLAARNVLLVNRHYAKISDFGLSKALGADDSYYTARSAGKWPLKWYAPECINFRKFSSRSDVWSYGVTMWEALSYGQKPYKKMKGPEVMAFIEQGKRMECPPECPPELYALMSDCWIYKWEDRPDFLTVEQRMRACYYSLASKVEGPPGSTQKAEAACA
Summary of the method: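 Commercial profiling service against a 208-kinase panel; single concentration 1 μmol/L; residual kinase activity expressed relative to control.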

[3] = system: HCT-116; assay: Cytotoxicity against human HCT-116 cells assessed as reduction in cell viability incubated for 72 hrs by MTT assay; format: functional, cell-based; details: HCT-116, 72 h
Summary of the method: (§1)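 About 5 × 10³ cells/well, seeded overnight at 37 °C, 5% CO₂, in DMEM or RPMI-1640 with 10% FBS and antibiotics. DMSO-dissolved compounds diluted in medium, exposure 72 h.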

[4] = system: T-24; assay: Cytotoxicity against human T24 cells assessed as reduction in cell viability incubated for 72 hrs by MTT assay; format: functional, cell-based; details: T-24, 72 h; summary of the method: as §1
[5] = target: T2, Aldehyde dehydrogenase 1A1 (Homo sapiens) (UniProt P00352); assay: (§2) Inhibition of human ALDH1A1 incubated for 2 hrs
T2 sequence (whole entry): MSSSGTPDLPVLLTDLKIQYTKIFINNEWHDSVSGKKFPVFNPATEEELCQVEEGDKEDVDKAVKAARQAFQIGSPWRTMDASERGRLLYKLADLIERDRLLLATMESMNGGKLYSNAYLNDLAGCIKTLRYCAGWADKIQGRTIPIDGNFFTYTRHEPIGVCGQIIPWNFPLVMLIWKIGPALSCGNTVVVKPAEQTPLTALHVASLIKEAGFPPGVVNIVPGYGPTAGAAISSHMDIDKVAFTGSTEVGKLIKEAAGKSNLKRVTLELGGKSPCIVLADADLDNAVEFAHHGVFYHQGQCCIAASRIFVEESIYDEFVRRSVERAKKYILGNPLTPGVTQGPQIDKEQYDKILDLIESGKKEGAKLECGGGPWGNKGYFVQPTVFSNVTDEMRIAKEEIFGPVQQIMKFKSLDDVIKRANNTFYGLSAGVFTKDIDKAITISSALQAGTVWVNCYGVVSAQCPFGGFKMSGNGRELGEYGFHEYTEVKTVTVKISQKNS

[6] = target: T3, Aldehyde dehydrogenase 1A1 (Homo sapiens, UniProt P00352); assay: as §2
T3 sequence (P00352 whole entry): T2 sequence (whole entry)

[7] = system: HCT-116; assay: Inhibition of cell stemness in human HCT116 cells assessed as reduction in number of tumor spheres at 5 uM after 10 days by microscopic analysis; format: functional, cell-based; details: time 10.0 day
Summary of the method: (§3)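 Sorted ALDH⁺ HCT-116 cells, 800/well, in serum-free DMEM with B27 (1:50), EGF 20 ng/mL, β-FGF 10 ng/mL; co-incubated with compound (5 μM) or DMSO vehicle for 10 days; sphere number, diameter and morphology scored from microscopy images; mean ± SD, n = 3.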

[8] = system: HCT-116; assay: Inhibition of cell stemness in human HCT116 cells assessed as morphological alterations at 5 uM after 10 days by microscopic analysis; format: functional, cell-based; details: time 10.0 day; summary of the method: as §3
[9] = system: HCT-116; assay: Effect on Wnt/beta-Catenin signaling in human HCT116 cells assessed as reduction in cyclin-D1 mRNA level at 20 uM after 24 hrs by RT-qPCR analysis; format: functional, cell-based
Summary of the method: (§4)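 HCT-116 cells treated 24 h; total RNA by TRIZOL, one-step RT-qPCR: 55 °C 10 min, 95 °C 1 min, then 39 cycles of 95 °C 10 s and 60 °C 30 s, with melting-curve and no-template controls. β-Actin as internal standard; relative expression by 2^−ΔΔCt, mean ± SD (n = 3).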

[10] = system: HCT-116; assay: Effect on Wnt/beta-Catenin signaling in human HCT116 cells assessed as reduction in S100A4 mRNA level at 20 uM after 24 hrs by RT-qPCR analysis; format: functional, cell-based; summary of the method: as §4
[11] = system: HCT-116; assay: Induction of apoptosis in human HCT116 cells assessed as viable cells at 10 uM after 24 hrs by annexin V-FITC/propidium iodide staining based flow cytometry (reference value: 88.3%); format: functional; details: read-out: Activity
[12] = system: HCT-116; assay: Induction of apoptosis in human HCT116 cells assessed as late apoptotic cells at 10 uM after 24 hrs by annexin V-FITC/propidium iodide staining based flow cytometry (reference value: 5.1%); format: functional
[13] = system: HCT-116; assay: Induction of apoptosis in human HCT116 cells assessed as necrotic cells at 10 uM after 24 hrs by annexin V-FITC/propidium iodide staining based flow cytometry (reference value: 5.6%); format: functional
[14] = system: HCT-116; assay: Induction of apoptosis in human HCT116 cells assessed as necrotic cells at 20 uM after 24 hrs by annexin V-FITC/propidium iodide staining based flow cytometry (reference value: 5.6%); format: functional
[15] = system: HCT-116; assay: Induction of cell cycle arrest in human HCT116 cells assessed as accumulation at G2/M phase at 20 uM after 24 hrs by propidium iodide-staining based flow cytometry (reference value: 14.67%); format: functional
[16] = system: HCT-116; assay: Induction of apoptosis in human HCT116 cells assessed as increase in Bax protein expression at 20 uM incubated for 24 hrs by Western blot analysis; format: functional, cell-based
Summary of the method: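 HCT-116 cells at 2 × 10⁵ cells/mL in DMEM/10% FBS, grown 12 h at 37 °C, then treated 24 h (vehicle DMSO). Lysates quantified by BCA, run on 10% SDS-PAGE, PVDF transfer, blocked in 5% milk/TBST, primary antibodies 4 °C overnight, HRP secondary 2 h, chemiluminescent detection; normalized to β-actin, n = 3.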

[17] = Half life in Sprague-Dawley rat at 25 mg/kg, po measured up to 48 hrs by LC-MS/MS analysis; format: ADME, organism-based; details: in vivo
Summary of the method: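 Overnight-fasted male SD rats (about 250−270 g), three per group, single oral 25 mg/kg; test compound suspended in 5% CMC-Na, control as sodium salt in phosphate buffer. Blood sampled 0.25–48 h, plasma by centrifugation, stored −40 °C, quantified by LC−MS/MS against plasma standard curve (3–3000 ng/mL) with internal standard; model-fitted PK parameters.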

Dual specificity protein kinase CLK2, sequence (P49760 whole entry): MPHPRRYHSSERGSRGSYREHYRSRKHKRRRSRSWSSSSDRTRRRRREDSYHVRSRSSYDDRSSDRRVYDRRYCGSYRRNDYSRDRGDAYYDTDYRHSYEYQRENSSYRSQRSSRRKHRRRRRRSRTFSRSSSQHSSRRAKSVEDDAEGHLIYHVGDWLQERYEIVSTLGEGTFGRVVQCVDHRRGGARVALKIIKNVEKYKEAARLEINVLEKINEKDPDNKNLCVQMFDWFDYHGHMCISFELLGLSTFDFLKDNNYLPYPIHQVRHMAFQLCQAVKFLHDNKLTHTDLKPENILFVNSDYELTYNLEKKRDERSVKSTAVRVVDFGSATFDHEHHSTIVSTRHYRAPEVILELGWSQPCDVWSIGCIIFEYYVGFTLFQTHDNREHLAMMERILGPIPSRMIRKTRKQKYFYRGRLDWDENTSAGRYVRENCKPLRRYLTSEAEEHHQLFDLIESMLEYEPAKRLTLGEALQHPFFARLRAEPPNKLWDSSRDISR

- IC50 [1]: 32.7 nM
- Activity [2]: 26%
- inhibition [5]: Dose-Dependent Effect
- IC50 [6]: 100 nM
- half-life [17]: 6.67 h
Structure (SMILES): O=C(NCCO)c1ccc2c(c1)nc(Nc1cccc(Cl)c1)c1ccncc12
- IC50 [3]: 3070 nM
- IC50 [4]: 6100 nM
- inhibition [7]: Active
- inhibition [8]: Active
- Activity [9]: Active
- Activity [10]: Active
- viability at 10 µM [11]: 56.4%
- Activity [12]: 23.4%
- Activity [13]: 7.6%
- Activity [14]: 8.7%
- Activity [15]: 22.72%
- Activity [16]: Active
